These results are taken from PubChem BioAssay AID635 (SRMLSC, 2007).

Structures are written as SMILES. The campaign covered roughly 1,300 compounds. About 40 (3%) were called active. No rule for the calls is given here. These entries were drawn from the full list. Measured potencies and affinities stand elsewhere.

The nature of this assay: growth inhibition of wild-type E. coli BW25113 pool, dose response, OD615 (AID 635).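 Also: growth measured after 20 h with compound at 37 °C.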 The settings on record: pooled mutant strains; at 100 µM (top of the series). An outline of the steps:
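Material: Keio BW25113 knockout pool, 1,275 strains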
Regarding `CN(C)c1nc(SCCOC(=O)Nc2ccccc2)nc(N(C)C)n1`, the growth inhibition is 3.85% (inactive). For `O=C(O)c1cc(Cl)c2ccccc2c1O` the value was 9.52% (inactive); for `Cn1c(-c2ccc3c(c2)OCO3)cnc1N`, -1.76% (active); for `CCOc1cc(C)c(C(C)C)cc1S(=O)(=O)N1CC(C)OC(C)C1` (stereo unspecified), 3.51% (inactive). Next, `COc1ccc(-c2csc(NCc3ccco3)n2)cc1C`: -4.35% (inactive); `CCOC(=O)c1cn(CC)c2cc(N3CCSCC3)c(F)cc2c1=O`: 3.43% (inactive); `O=C(CSc1nc2ccccc2o1)Nc1nc2c(s1)CCCC2`: -2.1% (inactive). For `O=C(COc1ccccc1)Nc1nnc(-c2ccc(Cl)s2)o1` the value was 2.47% (inactive); for `Cc1ccc(SCC(=O)N(Cc2nc(-c3ccccc3)no2)C(C)C)cc1`, 3.99% (inactive); for `COc1ccccc1N1CCN(C(=O)c2cc(-c3cccc(Cl)c3)on2)CC1`, -2.98% (inactive). Turning to `N#Cc1ccc(CSc2nnc(-c3cccs3)n2-c2ccccc2)cc1`, the growth inhibition was -1.14% (inactive).

As for `C=CCn1c(SCC(=O)Nc2ccc3c(c2)CCC3)nnc1-c1cccs1`, the growth inhibition is -0.97% (inactive). Next, `COc1cc2cc(C(c3nnnn3C3CCCCC3)N(C)C3CCCCC3)c(=O)[nH]c2cc1OC` (stereo unspecified): -2.92% (inactive); `N#Cc1nc(COc2ccc(F)cc2)oc1N1CCN(Cc2ccccc2)CC1`: -4.59% (inactive); `CCCCN1C(=O)C2ON(c3ccccc3C)C(c3ccco3)C2C1=O` (stereo unspecified): 3.87% (inactive). For `CCN(CCCNC(=O)c1[nH]c(C)c(C(C)=O)c1C)c1cccc(C)c1` the value was 1.22% (inactive); for `COc1nnc(-c2ccc(N3CCCCC3)c(N)c2)c2ccccc12`, 9.66% (inactive). Next, `CC(C)c1nc(N2CCN(C(=O)c3ccco3)CC2)c2c3c(sc2n1)CCCC3`: 4.77% (inactive); `CCOC(=O)Cc1ccc(NS(=O)(=O)c2ccc(SC)cc2)cc1`: 0.18% (inactive). As to `Cc1ccc(SC/C(O)=C(\C#N)c2nc3ccccc3s2)cc1`, the growth inhibition is 0.79% (inactive).

Regarding `c1ccc(CCN2CCN(c3ncnc4c3cnn4-c3ccccc3)CC2)cc1`, the growth inhibition was 6.43% (inactive). Consider `COCCCN1C(=O)c2[nH]nc(-c3ccccc3O)c2C1c1ccc(Cl)cc1` (stereo unspecified), for which the growth inhibition is -4.43% (inactive). Take `O=c1c2c(nc3n1CCCCC3)-c1ccccc1CC21CCCC1`: the growth inhibition is -5.17% (inactive). Next, `CCc1ccc2oc(=O)cc(CN(C)Cc3ccccc3)c2c1`: 0.54% (inactive). Next, `O=C(c1ccco1)N1CCN(c2c(-c3ccccc3)c3cc(Cl)ccc3[nH]c2=O)CC1`: 0.97% (inactive); `Cc1noc(NS(=O)(=O)c2ccc(NC(=O)COc3ccc(Cl)cc3Cl)cc2)c1C`: 2.59% (inactive); `Cn1c(C(=O)N2CCc3ccccc3C2)cc2oc3ccccc3c21`: -4.13% (inactive). Next, `CN(Cc1ccccc1)C(=O)CSc1nc2ccccc2c(=O)n1Cc1ccco1`: 4.9% (inactive); `Cc1ccc(CN2CCSc3ccc(C(=O)N4CCN(c5ncccn5)CC4)cc32)cc1`: -4.07% (inactive); `O=C(Nc1nc(-c2ccccc2)cs1)c1cccs1`: -1.94% (inactive). As to `O=C(Nc1cccc(C(F)(F)F)c1)N1CCC(c2nc(-c3ccc(F)cc3)no2)CC1`, the growth inhibition was -2.79% (inactive). Next, `N=C(N)c1c(O)n(C2CCCCC2)c(=O)n(C2CCCCC2)c1=O`: 3.33% (inactive); `CCOC(=O)c1c(-c2ccccc2)nnn1-c1nc(OCC)nc(N2CCCCC2)n1`: 0.78% (inactive); `Cc1onc(-c2ccccc2)c1C(=O)Nc1nnc(N(C)Cc2ccccc2)s1`: -4.99% (inactive). For `OC(COc1ccc(Cl)c2ccccc12)CN1CCN(c2ccccn2)CC1` (stereo unspecified) the value was -3.05% (inactive); for `O=c1n(Cc2ccccc2)c2cc(Cl)cnc2n1Cc1ccccc1`, -2.48% (inactive). Next, `CC(C)c1ccc(Nc2nc(NCc3ccco3)nc(N3CCOCC3)n2)cc1`: -1.77% (inactive); `CCc1nc(N2CCCCC2)c2oc3ccccc3c2n1`: -3.08% (inactive); `c1ccc2oc(SCc3nc4ccccc4s3)nc2c1`: -0.66% (inactive). Turning to `COC(=O)c1ccc(OC)c(CSc2nnc(COc3ccccc3)o2)c1`, the growth inhibition is 0.08% (inactive). As to `Cc1cccc(Cc2c(C)nc3c(C(=O)NCc4ccco4)cnn3c2C)c1`, the growth inhibition is -6.42% (inactive).

Take `CN1CCN(CC(=O)N2CCn3c4c(c5cc(C6CCCCC6)ccc53)CCCC42)CC1` (stereo unspecified): the growth inhibition is 1.85% (inactive). Turning to `CCOc1ccc(-c2nc(C#N)c(N3CCCCCC3)o2)cc1`, the growth inhibition was -1.95% (inactive). For `Cc1ccc(-n2c(C)cc(C(=O)COC(=O)c3c(C)noc3C)c2C)cc1` the value was -5.46% (inactive); for `Cc1ccccc1OCCCN1C(=O)C(=O)c2cccc(C)c21`, -1.21% (inactive). For `O=C(Nc1nc(SCc2ccc(F)cc2)ns1)c1ccco1` the value was 8.93% (inactive); for `CCOc1cc(S(=O)(=O)N2CCN(Cc3ccccc3)CC2)ccc1Br`, -3.26% (inactive); for `Cc1cc(NC(=O)C2CCCCC2)nc2c1c(=O)oc1ccccc12`, -2.5% (inactive).

In the case of `Cc1ccc(C)c(N2CCN(C(=O)c3ccc(NS(=O)(=O)c4c(C)noc4C)cc3)CC2)c1`, the growth inhibition is 3.98% (inactive). With `Cc1cc(C)c(O)c(-c2cc(C(=O)Nc3ccc(S(=O)(=O)N4CCOCC4)cc3)[nH]n2)c1`, the growth inhibition is 3.2% (inactive). Consider `CCOc1cccc(NC(=O)C2CC(=O)N(C)C(=Nc3cccc(F)c3)S2)c1` (stereo unspecified), for which the growth inhibition is -8.98% (inactive).
